Screening data deposited in PubChem BioAssay by several laboratories.
L929 necroptosis – inhibitors of zVAD-triggered necroptosis, primary screen, L929 cells | L929 zVAD necroptosis rescue, ATP luminescence, 24 h; with zVAD 60 µM | viability rescue, % at 10 µM | 0.38% of 220,000 active;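 active means activation, scaled between plate controls, above about 75%, limit read from the data; inactive means activation under that limit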;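 further: 0% = zVAD with DMSO and 100% = DMSO alone without zVAD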
p97 ATPase inh – inhibitors of human p97 ATPase, primary screen, biochemical. Transitional endoplasmic reticulum ATPase (Homo sapiens), P55072. recombinant p97 ATPase, Kinase-Glo ATP luminescence, 3 h. inhibition, % at 8 µM. 0.42% of 220,000 active; in the data active means inhibition above about 15%;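 further: 0% = DMSO vehicle and 100% = wells lacking enzyme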
Target sequence (P55072 whole entry, looked up): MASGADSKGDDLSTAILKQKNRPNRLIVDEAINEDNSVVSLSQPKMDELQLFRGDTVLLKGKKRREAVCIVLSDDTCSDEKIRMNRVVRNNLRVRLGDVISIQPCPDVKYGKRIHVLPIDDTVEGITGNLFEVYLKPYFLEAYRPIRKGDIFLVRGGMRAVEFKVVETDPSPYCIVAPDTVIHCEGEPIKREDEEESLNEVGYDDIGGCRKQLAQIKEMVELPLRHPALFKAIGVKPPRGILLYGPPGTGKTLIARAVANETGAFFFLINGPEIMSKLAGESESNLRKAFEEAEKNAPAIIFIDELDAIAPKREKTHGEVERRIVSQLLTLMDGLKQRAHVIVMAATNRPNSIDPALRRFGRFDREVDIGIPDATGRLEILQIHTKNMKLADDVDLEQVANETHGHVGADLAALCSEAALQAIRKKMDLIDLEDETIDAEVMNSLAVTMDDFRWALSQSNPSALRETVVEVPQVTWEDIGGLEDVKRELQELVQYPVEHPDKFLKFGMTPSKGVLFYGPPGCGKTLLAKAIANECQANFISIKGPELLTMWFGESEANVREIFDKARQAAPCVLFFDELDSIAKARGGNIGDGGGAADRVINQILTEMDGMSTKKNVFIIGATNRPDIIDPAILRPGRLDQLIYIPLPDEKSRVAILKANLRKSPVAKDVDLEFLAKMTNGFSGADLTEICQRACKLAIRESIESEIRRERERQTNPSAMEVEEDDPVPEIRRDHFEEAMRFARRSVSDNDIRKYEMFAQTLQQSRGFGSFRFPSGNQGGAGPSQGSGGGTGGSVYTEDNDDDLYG
Wee1 degr inh – Wee1 degradation inhibitors, primary screen, cell-based, HeLa, Wee1K328M-luciferase, luminescence | Wee1-like protein kinase (Homo sapiens), P30291 | HeLa Luc-Wee1K328M stability; 100% = proteasome inhibitor MG132 effect | reporter increase, % at 5 µM | 1.2% of 220,000 active;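 active means activation above the mean of all tested compounds plus 3 SD, set per screening run, cut at about 8.8% in these data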;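 further: cells exposed to compound for 20 h before luminescence read; 0% = DMSO alone and 100% = MG132 at 30 µM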
PfM18AAP inh – PfM18AAP inhibitors, malaria aminopeptidase, primary screen, biochemical, QFRET, recombinant enzyme | H-Glu-NHMec fluorogenic cleavage | inhibition, % at 7.35 µM | 1.2% of 290,000 active | AID 1822, 2009;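 active means inhibition above the campaign mean inhibition over all tested compounds plus 3 SD, cut at about 28% in these data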;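 further: 0% = plate median of test compound wells and 100% = 2 mM ZnCl2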
TNF death inh – inhibitors of TNF-alpha triggered necroptosis, primary screen, cell-based, Jurkat FADD-/-, single concentration; Jurkat FADD-/- TNF necroptosis rescue, ATP luminescence, 24 h; 0 = TNF only, 100 = no-TNF cells; activation (protection from cell death), % at 10 µM; 0.068% of 220,000 active;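 active means activation, meaning protection from cell death, of at least 50% relative to plate controls; inactive means activation below 50%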;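 further: necroptosis triggered by 40 ng/mL TNF-alpha added together with compound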
RBBP9 inhibitor – human RBBP9 inhibitors, primary screen, biochemical, fluorescence polarization, FP-Rh probe, HTS. Serine hydrolase RBBP9 (Homo sapiens), O75884. recombinant RBBP9. 0.2% of 220,000 active. inhibition, % at 7.94 µM;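 active means inhibition above the campaign mean of all tested compounds plus 3 SD, cut at about 14% in these data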;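 further: plate controls were DMSO wells with RBBP9 for no effect and wells lacking RBBP9 protein for full effect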
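Assay system: recombinant human RBBP9; Reagent: Serine-hydrolase probe FP-Rh, 375 nM pre-mixing; Doses: 7.94 µM single dose, 0.794% DMSO; Incubation: 30 min then 45 min, 25 °C; Detection: fluorescence polarization (mP), excitation 525 nm, emission 598 nm; Evaluation: percent inhibition from mP, scaled between DMSO and no-protein wells.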
Wee1 degr conf – Wee1 degradation inhibitors, confirmation, cell-based, HeLa, Wee1K328M-luciferase, luminescence, triplicate; shares compounds with Wee1 degr inh; AID 1410, 2008; activation, % at 5 µM; 4% of 1,100 active; HeLa Luc-Wee1K328M degradation; vehicle 0%, proteasome-blocked wells 100%; in the data active means activation above about 8.9%
zVAD death conf – inhibitors of zVAD-triggered necroptosis in L929, confirmation, L929 cells, duplicate runs; shares compounds with L929 necroptosis; L929 zVAD-induced necroptosis rescue, ATP luminescence, 24 h; activation (protection from necroptosis), % at 10 µM; 16% of 760 active; AID 463117, 2010;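 active means mean protection from necroptosis of at least 50% over duplicate tests; inactive means mean protection below 50%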;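 further: 0% = cells with zVAD alone and 100% = vehicle cells without zVAD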
p97 inh conf – p97 ATPase inhibitors, retest, confirmation, biochemical. inhibition, % at 8 µM. recombinant p97 ATPase, Kinase-Glo ATP luminescence. 44% of 760 active. shares compounds with p97 ATPase inh. AID 1517, 2009;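 active means percent inhibition of p97 ATPase above a set limit, the primary screen's mean plus 3 SD, cut at about 15% in these data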;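 further: 0% = DMSO wells and 100% = wells lacking p97 protein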
Starred values were filed as active, the others as inactive; x = not tested or not shown. Sampled rows, rich in hits. Any-hit rate of the full collection: about 2.7%.

SMILES | L929 necroptosis | p97 ATPase inh | Wee1 degr inh | PfM18AAP inh | TNF death inh | RBBP9 inhibitor | Wee1 degr conf | others
C(=N\Nc1nc2ccccc2[nH]1)/c1ccc2c(c1)OCO2 | 79* | -1 | 12* | 29* | 19 | -12 | 3 | zVAD death conf=9
O=C(Nc1ncc(Cc2ccccc2)s1)C1CCCO1 (centres undefined) | 1 | 1 | 11* | 1 | 8 | -8 | 0
CC1=CC(C)C(/C=N/N=C(N)N)C(C)C1 (centres undefined) | 2 | 12 | 1 | -1 | 1 | 2 | x
CC(C)NC(=S)N=Nc1c(O)[nH]c2ccc(C(C)C)cc12 | 2 | 4 | 15* | 8 | 0 | 5 | 0
Cc1ccc(NC(=S)N2CCCC(O)C2)cc1 (centres undefined) | -2 | 60* | 14* | -5 | -1 | -10 | 2 | p97 inh conf=2
COC(=O)CN(c1cc(Cl)ccc1OC)S(=O)(=O)c1ccc(C)cc1 | 0 | -1 | -1 | -2 | -8 | -9 | x
Nc1c(C(=O)O)sc2nc(-c3ccccc3)cc(-c3ccccc3)c12 | 0 | 23* | 11* | -4 | 3 | -2 | 1 | p97 inh conf=7
CCC(=O)NC1=C(NC(C)c2ccccc2)C(=O)c2ccccc2C1=O (centres undefined) | 0 | -6 | 0 | -8 | -1 | -10 | x
Cc1nc2ccc(S(=O)(=O)NCC(=O)N3CCN(c4ccccc4)CC3)cc2s1 | 2 | 1 | -3 | -27 | -3 | 3 | x
C[C@H](NC(=O)N1CCC(Cc2ccccc2)CC1)C(=O)O | x | x | x | 2 | x | x | x
CCn1cc(C(=O)OCC(=O)c2ccccc2)c(=O)c2ccc(C)nc21 | 3 | 1 | 12* | -3 | -1 | -7 | -1
O=C(O)c1ccc(/C=N/Nc2ccc(C(F)(F)F)cn2)cc1 | 88* | 4 | 13* | 0 | 58* | -5 | -2 | zVAD death conf=12
On1onc2c3cc(-c4ccccc4)nc3ccc21 | 23 | 4 | 39* | 6 | -8 | 13 | 30*
COc1ccc(CCN2CC(C(=O)N3CCC(O)(c4ccccc4)CC3)CCC2=O)cc1 (centres undefined) | x | x | x | 0 | x | x | x
COCCOC(=O)c1c(C)oc2ccc(OCc3ccccc3)cc12 | x | -3 | 14* | -3 | 1 | -4 | 0
CCOc1ccccc1NC(=O)Nc1cnccn1 | 80* | 5 | 17* | 7 | -2 | -2 | 2 | zVAD death conf=2
Cc1ccc(NC(=O)NC2(C(=O)NCc3ccccc3)CCCCC2)cc1 | 0 | -4 | 0 | 8 | -5 | -3 | x
COc1ccc(S(=O)(=O)N2CCN(C(=O)N3CCOCC3)C2C)cc1 (centres undefined) | x | x | x | -8 | x | x | x
Cc1cc(C)n(-c2ccc(C(=O)OCC(=O)Nc3ccc(Cl)cc3[N+](=O)[O-])cc2)n1 | 1 | 3 | -1 | -2 | 1 | -6 | x
Cc1cc(C)cc(-n2c(C)cc(/C=N\NC(=O)COc3cccc4cccnc34)c2C)c1 | 1 | 4 | 4 | 15 | 3 | -2 | x
COc1ccc(CN2CCC(n3nccc3NC(=O)c3cccc(F)c3)CC2)cc1O | x | x | x | -12 | x | x | x
CC(C)c1ccc2[nH]c(O)c(N=NC(=O)c3cccc(S(=O)(=O)Nc4ccccc4Cl)c3)c2c1 | 0 | 6 | 20* | 0 | 1 | -7 | 0
O=C1C=CC(O)(c2cc(=O)c3c(O)cc(O)cc3o2)C=C1 | 125* | 7 | 41* | 17 | -15 | -8 | 69* | zVAD death conf=166*
NNC(=O)CNc1ccccc1Cl | 3 | 10 | 11* | 3 | 1 | -4 | -1
CN(C)S(=O)(=O)Nc1cc(F)cc(F)c1 | 0 | 4 | 1 | -4 | 1 | 1 | x
SMILES | L929 necroptosis | p97 ATPase inh | Wee1 degr inh | PfM18AAP inh | TNF death inh | RBBP9 inhibitor | Wee1 degr conf | others
COc1ccc(CNc2ccc(C(=O)O)cc2)cc1 | 0 | 5 | 0 | 0 | 0 | -9 | x
Cc1nn(-c2ccccc2)c(C)c1-c1cc(C(=O)N/N=C/c2cccnc2)[nH]n1 | 75* | -2 | 19* | -2 | 0 | -3 | 3 | zVAD death conf=3
Cc1ccc(NC(=O)Nc2ccc(Cl)cn2)cc1 | 83* | 0 | 11* | -5 | 3 | -3 | 4 | zVAD death conf=1
Cc1cccc(C)c1NC(=S)N1CC(C)OC(C)C1 (centres undefined) | 0 | -8 | 0 | 7 | 0 | -5 | x
CCOc1cc(/C=N/Nc2nn3cnnc3c3ccccc23)ccc1O | -2 | -33 | 4 | -12 | -5 | -3 | x
CCCCOc1ccc(CNC(=O)NS(=O)(=O)c2ccc(OCC)cc2)cc1 | 2 | -9 | 13* | 0 | 0 | -20 | 3
N#C/C(=C/c1cccc(O)c1)C(=O)NCc1ccc(Cl)cc1 | x | x | x | 16 | x | x | x
O=C(Nc1nc2c(s1)CCCC2)c1ccc2ncsc2c1 | 3 | 1 | 20* | 0 | -1 | -5 | 1
O=C(NCCCN1CCCC1=O)c1ccc(Cl)c(Cl)c1 | 0 | 2 | -2 | -1 | 0 | -11 | x
Cc1cc(C)c2c(N)c(C(=O)C(C)(C)C)sc2n1 | 1 | 2 | 13* | 2 | 2 | 1 | -1
COc1cccc(S(=O)(=O)NCc2ccc(C(=O)Nc3ccc(Cl)c(Cl)c3)cc2)c1 | -1 | 2 | 4 | -1 | 0 | -18 | x
CCOc1ccc2cc(C3CC(c4ccco4)=NN3S(=O)(=O)c3ccccc3)c(Cl)nc2c1 (centres undefined) | 1 | 6 | -1 | -8 | 4 | -8 | x
O=C(c1ccc(F)cc1)n1ccc(-c2cnc(-c3ccccc3)s2)n1 | 83* | 6 | 15* | 2 | 6 | -1 | 3 | zVAD death conf=0
COc1ccc2oc(=N)c(C(=O)Nc3cccc(C)c3C)cc2c1 | x | x | x | 3 | x | x | x
CCC(C)[C@H](NC(=O)N1CCN(c2cccc(C(F)(F)F)c2)CC1)C(=O)OC (some centres undefined) | -1 | -9 | 12* | -1 | -1 | -6 | 3
